Hits are enriched below; roughly 2.9% of the tested compounds scored in any of these assays.
hiPSC survival: enhancers of single-cell hiPSC survival, primary screen, ATPlite luminescence | survival enhancement, % at 20 µM | 100% = ROCK inhibitor wells, 0% = DMSO | 360,000 tested, 0.044% active; in the data active = survival enhancement above about 18%;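 note: cells exposed to compounds for 16 hours before the ATP read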
NR1D1 modulator: modulators of Rev-erb alpha DNA binding, primary screen, biochemical, FITC-DNA, fluorescence polarization, uHTS; Nuclear receptor subfamily 1 group D member 1 (Homo sapiens), P20393; Rev-erbα–FITC-DNA binding, 90 min; activity, % at 10 µM; 370,000 tested, 0.79% active; AID 1259318, 2017;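 active = activity above about 14%, limit read from the data; passing the limit was not always enough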
Target sequence (P20393 whole entry, looked up): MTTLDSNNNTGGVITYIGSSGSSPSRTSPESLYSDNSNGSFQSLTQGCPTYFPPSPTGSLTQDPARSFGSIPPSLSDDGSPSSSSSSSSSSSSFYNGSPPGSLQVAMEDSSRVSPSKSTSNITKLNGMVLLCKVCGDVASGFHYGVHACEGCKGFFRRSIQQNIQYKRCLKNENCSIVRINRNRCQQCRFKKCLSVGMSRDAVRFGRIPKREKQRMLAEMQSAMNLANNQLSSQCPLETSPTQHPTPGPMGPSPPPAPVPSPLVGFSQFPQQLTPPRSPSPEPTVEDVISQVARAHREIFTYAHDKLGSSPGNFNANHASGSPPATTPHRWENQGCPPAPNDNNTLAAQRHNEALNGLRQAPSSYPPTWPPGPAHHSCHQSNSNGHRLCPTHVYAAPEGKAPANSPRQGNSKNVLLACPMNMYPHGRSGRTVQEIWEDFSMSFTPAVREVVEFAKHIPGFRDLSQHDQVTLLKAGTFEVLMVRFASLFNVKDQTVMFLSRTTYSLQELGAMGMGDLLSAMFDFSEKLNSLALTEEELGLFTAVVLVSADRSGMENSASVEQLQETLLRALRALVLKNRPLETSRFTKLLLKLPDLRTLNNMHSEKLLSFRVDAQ
beta cell repl: inducers of MIN6 beta-cell proliferation, primary screen, ATP luminescence, uHTS. MIN6 cells proliferation, ATPlite luminescence, 48 h; cells starved in 0.2% serum; 100% = growth in 10% serum. proliferation, % at 10 µM. 330,000 tested, 0.29% active;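 active = compounds whose signal lies at least 3.5 SD above the mean of all wells on their plate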
T cruzi repl: inhibitors of intracellular T. cruzi growth, primary screen, luminescence, NIH3T3 host cells | T. cruzi beta-gal in NIH3T3, 90 h | inhibition, % (test concentration not listed) | 300,000 tested, 1.4% active | AID 1885, 2009;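 active = mean inhibition across valid replicates above about 55%, limit read from the data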;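 note: signal also drops with host cell toxicity which is not excluded here; higher percent means less beta-gal luminescence so fewer parasites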
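System – NIH/3T3 host cells with β-galactosidase reporter T. cruzi · Doses – single 50 nL compound addition per well in DMSO · Reagent – 5000 T. cruzi trypomastigotes/well · Medium – Low-serum DMEM with 2% FBS · Timing – ≥90 h infection period, 3 h prior cell attachment · Evaluation – parasite load inhibition, % · Technique – GalScreen luminescence, 60 min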
TAG inh: inhibitors of triacylglycerol accumulation, primary screen, cell-based, uHTS, fluorescence, H9c2; H9c2 cells, Nile Red lipid (TAG) fluorescence; cells loaded with 200 µM oleic acid; inhibition, % at 12.5 µM; 230,000 tested, 0.66% active; AID 651582, 2012;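 active = pattern-corrected inhibition of lipid staining of at least 50% with the nuclear-stain viability signal not falling by more than 50%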
PG9 binder: binders of HIV-1 gp120 antibody PG9, primary screen, biochemical, TR-FRET; inhibition, % at 6.7 µM; 360,000 tested, 0.43% active; TR-FRET gp120-PG9 antibody binding; AID 624416, 2012; in the data active = inhibition above about 8.5%
PG9 bind confirm: binders of anti-gp120 antibody PG9, confirmation, biochemical, TR-FRET; shares compounds with PG9 binder; TR-FRET PG9 antibody binding; inhibition, % at 6.7 µM; 1,500 tested, 90% active; AID 651571, 2012; in the data active = inhibition above about 9%
PGV04 counter: binders of control antibody PGV04, counter-screen for PG9 antibody binder project, biochemical, TR-FRET, distinct HIV envelope site; 1,500 tested, 95% active; AID 651604, 2012; inhibition, % at 6.7 µM; shares compounds with PG9 binder; TR-FRET PGV04 antibody-gp120 binding; in the data active = inhibition above about 9.5%
Each line names hits and unclear results; the compound was inactive in the other large screens (follow-up assays come after a bar, where shown).

COc1cccc(N2C(=NC(=O)c3ccccc3)SC3CS(=O)(=O)CC32)c1 (stereo unspecified)	PG9 binder 11.2 (no result: TAG inh) | PG9 bind confirm 10.3 | PGV04 counter 14.3
COc1ccc2cc(Br)ccc2c1CC(=O)NC(C)C	PG9 binder 10.8 | PG9 bind confirm 12.2 | PGV04 counter 16.0
O=C(c1cc(F)ccc1F)N1CCC(N2CCC(C(=O)N3CCCC3)CC2)CC1	none (no result: TAG inh)
COc1ccccc1CCNC(=O)c1cc(-c2ccccn2)nc2ccccc12	PG9 binder 27.0 (no result: T cruzi repl) | PG9 bind confirm 22.1 | PGV04 counter 31.8
CCCCS(=O)(=O)/C=C\C1C2C=CC(C2)C1S(=O)(=O)CCCC (stereo unspecified)	none
CCCC(=O)Nc1nc(C)c(C(C)=O)s1	PG9 binder 32.0 | PG9 bind confirm 36.4 | PGV04 counter 48.9
CCCN1CCC2(CC1)NC(C(=O)O)Cc1c2[nH]c2ccccc12 (stereo unspecified)	none (no result: NR1D1 modulator, TAG inh, PG9 binder)
COC(=O)c1cc2oc3ccccc3c2n1CC(=O)N1CCCc2ccccc21	PG9 binder 12 | PG9 bind confirm 12 | PGV04 counter 20
COc1cccc(C2C(C(=O)c3cc4ccccc4o3)=C(O)C(=O)N2c2cc(C)on2)c1 (stereo unspecified)	PG9 binder 20 (no result: TAG inh) | PG9 bind confirm 17 | PGV04 counter 25
CCCOc1ccc(/C(O)=C2/C(=O)C(=O)N(c3ccccn3)C2c2ccc(OC)cc2)cc1C (stereo unspecified)	PG9 binder 17.1 (no result: TAG inh) | PG9 bind confirm 25.4 | PGV04 counter 36.0
COc1ccccc1-c1nnc(NC(=O)c2ccc(S(=O)(=O)N(C)C)cc2)o1	none
O=C(Nc1c(Br)cc2c(c1Br)Cc1ccccc1-2)C(Cl)Cl	PG9 binder 28 (no result: beta cell repl, T cruzi repl) | PG9 bind confirm 25 | PGV04 counter 38
COc1ccc(C(=O)COC(=O)c2ccc(N(C)C)cc2)cc1	PG9 binder 14.9 | PG9 bind confirm 23.3 | PGV04 counter 26.0
CCOC(=O)c1cnc(-n2nc(C)cc2C)nc1Nc1ccc(C)cc1	none (no result: beta cell repl, TAG inh)
O=C(O)C1CCC(Cn2c(SCc3cc(=O)n4cc(Br)ccc4n3)nc3ccsc3c2=O)CC1 (stereo unspecified)	PG9 binder 22 | PG9 bind confirm 30 | PGV04 counter 50
COc1cc2nc(Nc3ccc(C)c(Cl)c3)nc(N)c2cc1OC	none (no result: TAG inh)
COc1cccc(OCc2nn3c(=O)c(-c4ccccc4)nnc3s2)c1	PG9 binder 12 (no result: beta cell repl, TAG inh) | PG9 bind confirm 19 | PGV04 counter 35
CC(C)COc1ccc(C(=O)Nc2ccc(NC(=O)c3ccco3)c(Cl)c2)cc1	none (no result: TAG inh)
CNC(=O)NC(=O)CSc1nc(-c2cccs2)c(C#N)c(=O)[nH]1	PG9 binder 57.8 | PG9 bind confirm 57.8 | PGV04 counter 69.5
N#Cc1c(SC(C(=O)O)c2ccccc2)nc2c(c1-c1cccs1)CCCC2 (stereo unspecified)	PG9 binder 20.4 | PG9 bind confirm 32.4 | PGV04 counter 44.0
CC(=O)OC1CC(C)(C)N(OC(=O)c2ccc(N)cc2)C(C)(C)C1	PG9 binder 28.8 (no result: TAG inh) | PG9 bind confirm 31.6 | PGV04 counter 42.9
O=C(Nc1cc(F)cc(F)c1)c1sc(Cl)nc1-c1ccccc1	PG9 binder 9.6 (no result: TAG inh) | PG9 bind confirm 14 | PGV04 counter 42
CSc1nc(-c2cccs2)c(C#N)c(=O)[nH]1	PG9 binder 49.0 | PG9 bind confirm 54.9 | PGV04 counter 68.1
O=C1CC(c2ccc(F)cc2)Cc2nc(NCc3ccco3)ncc21 (stereo unspecified)	PG9 binder 9.4 | PG9 bind confirm 17.7 | PGV04 counter 22.7
CCn1c(SCC(=O)NN=Cc2ccc(C(=O)O)cc2)nc2ccccc21	none (no result: hiPSC survival, beta cell repl, T cruzi repl, TAG inh, PG9 binder)
O=[N+]([O-])c1ccccc1S(=O)(=O)N1CCc2ccccc2C1	none
COc1ccc(-c2cn3nc(SCC(=O)NC4CCCCC4)ccc3n2)cc1	PG9 binder 33.0 (no result: TAG inh) | PG9 bind confirm 61.9 | PGV04 counter 75.2
O=C(Cn1ccc2ccccc2c1=O)NCC1COc2ccccc2O1 (stereo unspecified)	PG9 binder 16.7 | PG9 bind confirm 20.7 | PGV04 counter 26.8
Cc1nnc(NC(=O)C2CCCC2)s1	none
NS(=O)(=O)c1ccc(NC(=O)COC(=O)c2cn(-c3ccccc3)nc2-c2ccc(F)cc2)cc1	PG9 binder 9.0 | PG9 bind confirm 16 | PGV04 counter 24
O=C(C1=C(O)C(=O)N(CCCN2CCOCC2)C1c1ccc(Cl)cc1)c1cc2ccccc2o1 (stereo unspecified)	PG9 binder 20 (no result: hiPSC survival, TAG inh) | PG9 bind confirm 24 | PGV04 counter 30
Cc1ccc(-n2c(=O)[nH]c3ncccc3c2=O)cc1	none
O=C(NCc1cccs1)c1cnc(Cl)c(Cl)c1	none
C=CCOc1cccc(C2C(C(=O)c3cc4ccccc4o3)=C(O)C(=O)N2c2cc(C)on2)c1 (stereo unspecified)	PG9 binder 17 (no result: TAG inh) | PG9 bind confirm 22 | PGV04 counter 35
Cc1nnc2c(NCCc3ccccc3)nc3ccccc3n12	PG9 binder 10.8 (no result: TAG inh) | PG9 bind confirm 49.3 | PGV04 counter 61.9
CN(C)c1ccc(Nc2nc(N)c3ccccc3n2)cc1	none (no result: TAG inh)
COc1ccc(C(=O)/C=C/c2cn(CC(O)CN3CCOCC3)c3ccccc23)cc1 (stereo unspecified)	none (no result: NR1D1 modulator, beta cell repl, T cruzi repl, TAG inh, PG9 binder)
COc1cccc(C2C(C(=O)c3cc4ccccc4o3)=C(O)C(=O)N2CCN(C)C)c1OC (stereo unspecified)	PG9 binder 30 | PG9 bind confirm 33 | PGV04 counter 54
O=C(CCCC(=O)OCC(=O)c1cccs1)Nc1ccc(F)cc1	none
CCOc1ccc(NC(=O)NC2CC(=O)N(c3ccc(OC)cc3)C2)cc1 (stereo unspecified)	none
CCCCNS(=O)(=O)c1ccc2nc(-c3cccnc3)cc(C(=O)NCCCOC)c2c1	PG9 binder 11.3 | PG9 bind confirm 12.6 | PGV04 counter 14.8
COc1cc(OC)cc(-n2nnnc2SCC(=O)NCc2ccc3c(c2)OCO3)c1	none (no result: TAG inh)
C[C@H](NC(=O)C[C@@H]1CC[C@H]2[C@@H](COC[C@H](O)CN2Cc2ccc(C(F)(F)F)cc2)O1)c1ccccc1	PG9 binder 8.8 (no result: hiPSC survival, beta cell repl, T cruzi repl, TAG inh) | PG9 bind confirm 14.0 | PGV04 counter 18.7
CCN1CCc2c(OCC(=O)Nc3ccc(C)cc3)cccc2C1=O	none
CCSc1nc(-c2ccccc2)c(C#N)c(=O)[nH]1	PG9 binder 9.5 (no result: TAG inh) | PG9 bind confirm 14.6 | PGV04 counter 21.4
